Columns and labels:
P388 [1] = test: Optimal dose per injection in mg/kg required to inhibit growth of P388 leukemia cells in mice; format: functional, Mus musculus
Procedure, shortened: (§1)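 P388 leukemia implanted ip in mice; drug given ip on days 1 and 5 (ip/ip; D1,5), dosed in mg/kg per injection. Read-out is treated/control (T/C, %) with cures counted, reported at the optimal dose.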

L1210 = test: Tested in vitro against murine L1210 leukemia.; format: functional, cell-based; conditions: Mus musculus
P388 [2] = test: Activity against P388 leukemia cells in mice, by intraperitoneal dosing and net log tumor cell kill was reported; format: functional, Mus musculus
P388 [3] = test: Inhibition of P388 leukemia cells in mice, measured as percent treated to the control values with the number of 30 day survivors; format: functional, Mus musculus; procedure, shortened: as §1

Structure (SMILES) | Dose (P388 [1]) | IC50 (L1210) | Activity (P388 [2]) | T/C (P388 [3])
CCN(CC)CCNc1ccc2c3c(nn2CC(O)CN(CC)CC)-c2c(O)ccc(O)c2C(=O)c13.Cl (stereo unspecified) | 100 mg/kg | 1300 nM | 1.2 | 
CN(C)CCNCCn1nc2c3c(c(NCCNCCO)ccc31)C(=O)c1c(O)ccc(O)c1-2.Cl | 50 mg/kg | 1400 nM | >6.8 | 226%
CCN(CC)CCn1nc2c3c(c(NCCNCCO)ccc31)C(=O)c1ccccc1-2.Cl | 25 mg/kg | 32 nM | 2.6 | 169%
CNCCNc1ccc2c3c(nn2CCN)-c2c(O)ccc(O)c2C(=O)c13 |  | 700 nM |  | 
CNCCn1nc2c3c(c(NCCNCCO)ccc31)C(=O)c1c(O)ccc(O)c1-2.Cl | 3.12 mg/kg | 440 nM | >6.8 | 324%
Cl.NCCCNc1ccc2c3c(nn2CCCNCCO)-c2c(O)ccc(O)c2C(=O)c13 | 100 mg/kg | 1800 nM | 3.4 | 185%
CN(C)CCNc1ccc2c3c(nn2CCNCCO)-c2ccccc2C(=O)c13.Cl | 6.25 mg/kg | 32 nM | 3.1 | 174%
CCN(CC)CCn1nc2c3c(c(NCCN4CCNCC4)ccc31)C(=O)c1ccccc1-2.Cl | 25 mg/kg | 500 nM | -1.3 | 109%
CCN(CC)CCn1nc2c3c(c(NCCN4CCN(C(=O)OCc5ccccc5)CC4)ccc31)C(=O)c1ccccc1-2 |  | 390 nM |  | 
Cl.NCCNc1ccc2c3c(nn2CCN)-c2c(O)ccc(O)c2C(=O)c13 | 12.5 mg/kg | 480 nM | 5.6 | 221%
Cl.NCCn1nc2c3c(c(NCCNCCO)ccc31)C(=O)c1ccccc1-2 | 25 mg/kg | 80 nM | 3.7 | 
CCN(CC)CCNc1ccc2c3c(nn2CCO)-c2ccccc2C(=O)c13.Cl | 400 mg/kg | 880 nM | 0.8 | 145%
Cl.Cn1nc2c3c(c(NCCNCCO)ccc31)C(=O)c1c(O)ccc(O)c1-2 | 100 mg/kg | 150 nM | 2.9 | 
Cl.Cn1nc2c3c(c(NCCN)ccc31)C(=O)c1c(O)ccc(O)c1-2 | 12.5 mg/kg | 240 nM | 0 | 138%
CCCCCCNc1ccc2c3c(nn2CCN(CC)CC)-c2ccccc2C(=O)c13.Cl | 200 mg/kg | 2000 nM | -1.4 | 110%
CCN(CC)CCNc1ccc2c3c(nn2CCNCCO)-c2ccccc2C(=O)c13.Cl | 12.5 mg/kg | 60 nM | 1.8 | 158%
Cl.NCCn1nc2c3c(c(NCCCNCCO)ccc31)C(=O)c1c(O)ccc(O)c1-2 | 6.25 mg/kg | 870 nM | 3.4 | 194%
CN(C)CCNc1ccc2c3c(nn2CCNCCO)-c2c(O)ccc(O)c2C(=O)c13.Cl | 12.5 mg/kg | 230 nM | >6.6 | 250%
Cl.Cn1nc2c3c(cccc31)C(=O)c1c(NCCNCCO)cccc1-2 | 200 mg/kg | 1200 nM | -1.3 | 118%
CN(C)CCn1nc2c3c(c(NCCCN)ccc31)C(=O)c1c(O)ccc(O)c1-2.Cl | 12.5 mg/kg | 540 nM | 4.7 | 208%
CN(C)CCN(C)c1ccc2c3c(nn2CCNCCO)-c2c(O)ccc(O)c2C(=O)c13.Cl | 12.5 mg/kg | 630 nM | 4.9 | 
CN(C)CCCn1nc2c3c(c(NCCCN)ccc31)C(=O)c1c(O)ccc(O)c1-2.Cl | 25 mg/kg | 800 nM | 4 | 212%
Br.CCN(CC)CCn1nc2c3c(c(NCCNC)ccc31)C(=O)c1c(O)ccc(O)c1-2 | 25 mg/kg | 7400 nM | >7.1 | 
Cl.OCCNCCNc1ccc2c3c(c4ccccc4c(O)c13)N=N2 | 100 mg/kg | 2200 nM | -0.8 | 126%
CN(CCO)CCn1nc2c3c(c(NCCNCCO)ccc31)C(=O)c1c(O)ccc(O)c1-2.Cl | 12.5 mg/kg | 330 nM | 4.2 | 
Cl.O=C1c2c(O)ccc(O)c2-c2nn(CCNCCO)c3ccc(NCCCN(CCO)CCO)c1c23 | 100 mg/kg | 920 nM | 3.6 | 194%
CN(C)CCNc1ccc2c3c(nn2Cc2ccccc2)-c2c(O)ccc(O)c2C(=O)c13.Cl | 25 mg/kg | 860 nM | -1.5 | 104%

Structure (SMILES) | Dose (P388 [1]) | IC50 (L1210) | Activity (P388 [2]) | T/C (P388 [3])
CN(C)CCNCCNc1ccc2c3c(nn2CCN)-c2c(O)ccc(O)c2C(=O)c13.Cl | 50 mg/kg | 930 nM | 6.4 | 242%
CCN(CC)CCCCCCCNc1ccc2c3c(nn2CCN(CC)CC)-c2ccccc2C(=O)c13.Cl | 25 mg/kg | 630 nM | -1.5 | 104%
NCCCNc1ccc2c3c(nn2CCN)-c2c(O)ccc(O)c2C(=O)c13 |  | 310 nM |  | 
CN(C)CCn1nc2c3c(c(NCCN)ccc31)C(=O)c1c(O)ccc(O)c1-2.Cl | 12.5 mg/kg | 220 nM | >6.6 | 263%
CCN(CC)CCNc1ccc2c3c(nn2CCN(CC)CC)-c2c(O)ccc(O)c2C(=O)c13.Cl | 100 mg/kg | 550 nM | 3.5 | 180%
CN(C)CCCn1nc2c3c(c(NCCNCCO)ccc31)C(=O)c1c(O)ccc(O)c1-2.Cl | 12.5 mg/kg | 590 nM | 5.4 | 
Cl.O=C1c2c(NCCNCCO)cccc2-c2nn(CCNCCO)c3cccc1c23 | 12.5 mg/kg | 390 nM | -0.3 | 133%
CCN(CC)CCNc1ccc2c3c(nn2CCO)-c2c(O)ccc(O)c2C(=O)c13.Cl | 400 mg/kg | 730 nM | 4.6 | 190%
CCN(CC)CCNc1ccc2c3c(nn2C)-c2c(O)ccc(O)c2C(=O)c13.Cl | 400 mg/kg | 450 nM | 1.3 | 152%
CCN(CC)CCNc1ccc2c3c(nn2CCN(CC)CC)-c2ccccc2C(=O)c13.Cl | 50 mg/kg | 390 nM | -1.4 | 106%
Cl.O=C1c2ccccc2-c2nn(CCO)c3ccc(NCCNCCO)c1c23 | 25 mg/kg | 1800 nM | -0.9 | 125%
CN(C)CCCn1nc2c3c(c(NCCN)ccc31)C(=O)c1c(O)ccc(O)c1-2.Cl | 12.5 mg/kg | 200 nM | 6.6 | 230%
CCN(CC)CCNc1ccc2c3c(nn2CCNCCO)-c2c(O)ccc(O)c2C(=O)c13.Cl | 50 mg/kg | 510 nM | >6.7 | 
COCCn1nc2c3c(c(NCCNCCO)ccc31)C(=O)c1c(O)ccc(O)c1-2.Cl | 100 mg/kg | 1600 nM | 0.3 | 140%
CCN(CC)CCNc1ccc2c3c(c4ccccc4c(O)c13)N=N2.Cl | 400 mg/kg | 1500 nM | -1.4 | 111%
CN(C)CCNCCNc1ccc2c3c(nn2CCNCCO)-c2c(O)ccc(O)c2C(=O)c13.Cl | 50 mg/kg | 760 nM | >6.8 | 254%
Cl.O=C1c2c(O)ccc(O)c2-c2nn(CCNCCO)c3ccc(NCCCNCCO)c1c23 | 6.25 mg/kg | 1800 nM | >6.8 | 254%
Cl.NCCNc1ccc2c3c(nn2CCNCCO)-c2c(O)ccc(O)c2C(=O)c13 | 3.12 mg/kg | 1600 nM | 4.8 | 197%
Cl.NCCNCCNc1ccc2c3c(nn2CCNCCO)-c2c(O)ccc(O)c2C(=O)c13 | 25 mg/kg | 330 nM | >6.6 | 277%
CNc1ccc2c3c(nn2CCNCCO)-c2ccccc2C(=O)c13.Cl | 200 mg/kg | 740 nM | -0.7 | 127%
Cl.NCCNc1ccc2c3c(nn2CCNCCO)-c2ccccc2C(=O)c13 | 25 mg/kg | 69 nM | 4.4 | 
CCN(CC)CCNc1cccc2c1C(=O)c1cccc3c1c-2nn3CCN(CC)CC.Cl | 50 mg/kg | 600 nM | -1.5 | 103%
CCN(CC)CCn1nc2c3c(c(NCCN4CCOCC4)ccc31)C(=O)c1ccccc1-2.Cl | 400 mg/kg | 480 nM | >6.8 | 
CCN(CC)CCn1nc2c3c(c(NCCNC)ccc31)C(=O)c1ccccc1-2.Cl | 25 mg/kg | 27 nM | 0.7 | 138%
CN(C)CCNCCNc1ccc2c3c(nn2CCCN)-c2c(O)ccc(O)c2C(=O)c13.Cl | 25 mg/kg | 640 nM | 5.6 | 228%
Cl.O=C1c2c(O)ccc(O)c2-c2nn(CCNCCO)c3ccc(NCCNCCO)c1c23 | 6.25 mg/kg | 740 nM | 4.6 | 
CN(C)CCNc1ccc2c3c(nn2CCO)-c2c(O)ccc(O)c2C(=O)c13.Cl | 200 mg/kg | 15 nM | 6.6 | 283%
